Measured values pooled from the literature.
Compare with care: the assays were run in different laboratories.
Target: Tyrosine-protein kinase CSK (CSK, Homo sapiens, UniProt P41240)

Compound | read-out | action | technique | tested at | quantity | result
Cc1nn(C)cc1-c1nc2c(N3CCN(Cc4ccc(Cl)cc4)CC3)c(Cl)cnc2[nH]1 | binding |  | competition with immobilised ligand | 1 µM | remaining binding | 100%
O=C(NCc1ncc(C(F)(F)F)cc1Cl)c1ccc2c(c1)C1(CCS(=O)(=O)CC1)[C@@H](C1CC1)N2S(=O)(=O)c1ccc(F)cc1 | cell-free assay |  | competition with immobilised ligand | 1 µM | remaining binding | 96%
Cn1cc(-c2cc(F)cc(N3CCn4c(cc5c4CCCC5)C3=O)c2CO)cc(Nc2ccc(N3CCN(C4COC4)CC3)cn2)c1=O | enzyme activity | inhibitor |  | 0.1 µM | inhibition | 12%
COc1ncccc1-c1cnn2ccc(N3CCN(C(=O)OC(C)C)CC3)nc12 | binding |  | competition with immobilised ligand | 1 µM | remaining binding | 100%
Cn1cc(-c2cccc(N3CCc4c(sc5c4CC(C)(C)C5)C3=O)c2CO)cc(Nc2ccncn2)c1=O | enzyme activity | inhibitor |  | 1 µM | inhibition | 4%
O=c1[nH]c2ccccc2n1C1CCN(Cc2ccc(-c3[nH]c4cc5ncnc5cc4nc3-c3ccccc3)cc2)CC1 | enzyme activity |  |  | 0.5 µM | remaining activity | 101%
Nc1ncc(-c2nc(N3CCOCC3)nc(N3CCOCC3)n2)c(C(F)F)n1 | binding |  | competition with immobilised ligand | 10 µM | remaining binding | 73%
CC(C)(C)c1cc(C=C(C#N)C#N)cc(Br)c1O | enzyme activity | inhibitor |  | 0.5 µM | remaining activity | 106%
N#CC1(c2ccccn2)CCN(Cc2cc(C(=O)O)c(=O)n3ccccc23)CC1 | cell-free assay |  | competition with immobilised ligand | 1 µM | remaining binding | 100%
